The source made the active and inactive calls. No cut-off for these calls is given here.
Experiments:
[1] = test system: Leishmania donovani; assay: Antileishmanial activity against DsRed2 expressing Leishmania donovani promastigote assessed as parasite death after 48 hrs by flow cytometry; type: functional, organism-based
[2] = Cytotoxicity against BALB/c mouse peritoneal macrophages after 48 hrs by MTT assay; type: cell-based; settings: peritoneal macrophage cell
In short: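 BALB/c peritoneal macrophages were seeded at 1×10^5 cells/well and exposed to 0.2 to 600 μM compound for 48 h at 37 °C under 5% CO2. Viability was read by MTT cleavage, with formazan extracted in 10% SDS for 18 h at 24 °C and absorbance read at 570 nm.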

[3] = Induction of NO production in C57BL/6 mouse macrophages after 72 hrs by Griess assay; settings: macrophage
[4] = test system: Leishmania donovani; assay: Antileishmanial activity against DsRed2 expressing Leishmania donovani amastigotes assessed as parasite death after 72 hrs by flow cytometry
[5] = test system: Macrophage; assay: Inhibition of IL6 production in DsRed2-Leishmania donovani promastigote infected in C57BL/6 mouse macrophages after 72 hrs by ELISA; type: functional, cell-based
In short: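 C57BL/6 bone marrow-derived macrophages (3.5×10^6 cells/well, quadruplicates) were infected with DsRed2-L. donovani promastigotes at 1:10 and treated for 72 h at 37 °C. Supernatant IL-6 was measured by ELISA and reported in pg/mL as mean ± SE.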

[6] = Selectivity index, ratio of CC50 for BALB/c mouse peritoneal macrophages to IC50 for DsRed2-Leishmania donovani amastigotes; type: functional

Compound | IC50 ([1]; read-out: IC50) | CC50 [2] | Activity [3] | IC50 [1] | IC50 [4] | inhibition [5] | Ratio CC50/IC50 [6]
SODIUM ANTIMONY GLUCONATE | 307 µM | 53.4 µM | – | – | – | – | –
C=CCc1ccc(Oc2cc([C@H](O)C=C)cc(OC)c2O)c(OC)c1 | – | > 292 µM | Non-toxic | Not Active | 102 µM | Active | >2.9
